Assay results taken from ChEMBL document CHEMBL2034978, “Synthesis and evaluation of curcumin-related compounds for anticancer activity” (Eur J Med Chem, 2012).
Calls of active or inactive are those of the source. The calls are words filed in the database; no cut-off is given here.

How the values were obtained:
PANC-1 [1] = assay: Cytotoxicity against human PANC1 cells after 72 hrs by MTT assay; type: functional, cell-based; conditions: PANC-1, 72 h
Method in brief: (§1)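 Seeded at 0.2 × 10⁵ cells/ml, grown 24 h, then exposed 72 h to a range of concentrations (upper limit 30). MTT read-out: formazan dissolved in DMSO, absorbance at 540 nm, growth expressed as percent of DMSO-treated cells.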

PC-3 [2] = assay: Cytotoxicity against human PC3 cells after 72 hrs by MTT assay; type: functional, cell-based; conditions: PC-3, 72 h; method in brief: as §1
HT-29 [3] = assay: Cytotoxicity against human HT-29 cells after 72 hrs by MTT assay; type: functional, cell-based; conditions: HT-29, 72 h; method in brief: as §1
HT-29 [4] = assay: Ratio of curcumin IC50 to compound IC50 for human HT-29 cells; type: functional
Method in brief: (§2)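 Curcumin served as positive control in each incubation, with its growth-inhibition data averaged across experiments.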

PC-3 [5] = assay: Induction of apoptosis in human PC3 cells at <1 uM after 96 hrs by morphology analysis; type: functional, cell-based
PC-3 [6] = assay: Ratio of curcumin IC50 to compound IC50 for human PC3 cells; type: functional; method in brief: as §2
PC-3 [7] = assay: Inhibition of Akt phosphorylation in human PC3 cells at 0.5 uM after 24 hrs by Western blotting relative to beta-actin; type: cell-based
Method in brief: (§3)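 PC-3 cells were seeded at 1 × 10⁵ cells/ml in 100 mm dishes, grown 24 h, then treated 24 h. Cells were lysed in Tris-HCl pH 7.4 buffer containing NaF, pyrophosphate, orthovanadate and Triton X-100, and lysates cleared at 12,000×g. Blots on PVDF were probed with anti-phospho-Akt or anti-phospho-Erk1/2, detected by ECL, quantified by optical density and normalized to β-actin.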

[8] = target: Mitogen-activated protein kinase; ERK1/ERK2 (Homo sapiens) (UniProt P27361+P28482); assay: Inhibition of ERK1/2 phosphorylation in human PC3 cells at 0.5 uM after 24 hrs by Western blotting relative to beta-actin; type: cell-based; conditions: PC-3; method in brief: as §3
Sequence of Mitogen-activated protein kinase; ERK1/ERK2 (Homo sapiens) (P27361 whole entry, looked up): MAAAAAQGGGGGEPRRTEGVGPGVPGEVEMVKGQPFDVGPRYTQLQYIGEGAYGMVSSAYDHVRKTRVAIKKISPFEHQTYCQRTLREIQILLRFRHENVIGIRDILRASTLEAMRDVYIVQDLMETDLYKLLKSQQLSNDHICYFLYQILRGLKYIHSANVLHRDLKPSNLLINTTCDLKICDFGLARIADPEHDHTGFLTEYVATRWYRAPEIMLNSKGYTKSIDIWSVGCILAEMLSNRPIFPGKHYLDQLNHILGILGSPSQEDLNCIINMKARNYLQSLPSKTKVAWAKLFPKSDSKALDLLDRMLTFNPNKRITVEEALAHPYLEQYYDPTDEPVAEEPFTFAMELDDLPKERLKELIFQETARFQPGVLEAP
Sequence of Mitogen-activated protein kinase; ERK1/ERK2 (Homo sapiens) (P28482 whole entry, looked up): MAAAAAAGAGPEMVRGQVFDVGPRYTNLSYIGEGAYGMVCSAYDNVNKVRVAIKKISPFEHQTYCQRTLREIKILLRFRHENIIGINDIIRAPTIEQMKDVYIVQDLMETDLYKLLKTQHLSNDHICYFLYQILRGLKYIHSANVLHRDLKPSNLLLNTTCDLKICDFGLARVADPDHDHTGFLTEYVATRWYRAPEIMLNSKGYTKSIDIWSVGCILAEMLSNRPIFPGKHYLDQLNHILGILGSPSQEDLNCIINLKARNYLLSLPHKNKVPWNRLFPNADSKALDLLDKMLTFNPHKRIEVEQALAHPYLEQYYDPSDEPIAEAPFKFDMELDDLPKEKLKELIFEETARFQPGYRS

PANC-1 [9] = assay: Ratio of curcumin IC50 to compound IC50 for human PANC1 cells; type: functional; method in brief: as §2

COc1ccc(C=C2CSCC(=Cc3ccc(OC)cc3)C2=O)cc1
IC50 (PANC-1 [1]): 10.9 µM | IC50 (PC-3 [2]): 8.46 µM | IC50 (HT-29 [3]): 7.93 µM

O=C1/C(=C/c2ccc(Br)cc2)CC/C1=C\c1ccc(Br)cc1
IC50 (PANC-1 [1]): 25.3 µM | IC50 (PC-3 [2]): > 30 µM | IC50 (HT-29 [3]): 19.9 µM

COc1cc(C=C2CSCC(=Cc3cc(OC)c(O)c(OC)c3)C2=O)cc(OC)c1O
IC50 (PANC-1 [1]): 2.2 µM | IC50 (PC-3 [2]): 1.13 µM | IC50 (HT-29 [3]): 1.73 µM

O=C1/C(=C/c2ccncc2)CCC/C1=C\c1ccncc1
IC50 (PANC-1 [1]): 2.18 µM | IC50 (PC-3 [2]): 2.12 µM | IC50 (HT-29 [3]): 2.35 µM

COc1ccc(C=C2CSCC(=Cc3ccc(OC)c(OC)c3OC)C2=O)c(OC)c1OC
IC50 (PANC-1 [1]): 4.71 µM | IC50 (PC-3 [2]): 3.78 µM | IC50 (HT-29 [3]): 2.89 µM

O=C1/C(=C/c2ccc(Br)cc2)CCC/C1=C\c1ccc(Br)cc1
IC50 (PANC-1 [1]): 12.2 µM | IC50 (PC-3 [2]): 13.6 µM | IC50 (HT-29 [3]): 9.19 µM

COc1ccc(/C=C2\CCC/C(=C\c3ccc(OC)cc3)C2=O)cc1
IC50 (PANC-1 [1]): 15.9 µM | IC50 (PC-3 [2]): 12.3 µM | IC50 (HT-29 [3]): 13.7 µM

O=C1/C(=C/c2ccncc2)COC/C1=C\c1ccncc1
IC50 (PANC-1 [1]): 2.96 µM | IC50 (PC-3 [2]): 1.83 µM | IC50 (HT-29 [3]): 4.17 µM

O=C1/C(=C/c2ccncc2)CSC/C1=C\c1ccncc1
IC50 (PANC-1 [1]): 1.14 µM | IC50 (PC-3 [2]): 0.7 µM | IC50 (HT-29 [3]): 1.29 µM

COc1cc(/C=C2\CC/C(=C\c3ccc(O)c(OC)c3)C2=O)ccc1O
IC50 (PANC-1 [1]): 15.5 µM | IC50 (PC-3 [2]): 15.5 µM | IC50 (HT-29 [3]): 9.7 µM

COc1cc(/C=C/C(=O)/C=C/c2cc(OC)c(OC)c(OC)c2)cc(OC)c1OC
IC50 (PANC-1 [1]): 3.38 µM | IC50 (PC-3 [2]): 4.63 µM | IC50 (HT-29 [3]): 1.68 µM

O=C1/C(=C/c2ccccn2)COC/C1=C\c1ccccn1
IC50 (PANC-1 [1]): 3.24 µM | IC50 (PC-3 [2]): 1.88 µM | IC50 (HT-29 [3]): 3.28 µM

COc1ccc(/C=C2\CCC/C(=C\c3ccc(OC)c(OC)c3)C2=O)cc1OC
IC50 (PANC-1 [1]): 4.46 µM | IC50 (PC-3 [2]): 5.2 µM | IC50 (HT-29 [3]): 4 µM

COc1ccc(/C=C2\CC/C(=C\c3ccc(OC)c(OC)c3)C2=O)cc1OC
IC50 (PANC-1 [1]): 13.7 µM | IC50 (PC-3 [2]): 9.3 µM | IC50 (HT-29 [3]): 13.5 µM

COc1cc(/C=C2\CC/C(=C\c3cc(OC)c(O)c(OC)c3)C2=O)cc(OC)c1O
IC50 (PANC-1 [1]): 9.63 µM | IC50 (PC-3 [2]): 9.98 µM | IC50 (HT-29 [3]): 7.8 µM

O=C1/C(=C/c2ccc(O)cc2)CCC/C1=C\c1ccc(O)cc1
IC50 (PANC-1 [1]): 13.2 µM | IC50 (PC-3 [2]): 13.2 µM | IC50 (HT-29 [3]): 11.7 µM

O=C1/C(=C/c2ccccn2)CSC/C1=C\c1ccccn1
Ratio IC50 (HT-29 [4]): 21 | IC50 (PANC-1 [1]): 0.7 µM | IC50 (PC-3 [2]): 0.52 µM | Activity (PC-3 [5]): Active | Ratio IC50 (PC-3 [6]): 21 | IC50 (HT-29 [3]): 0.76 µM | inhibition (PC-3 [7]): inactive | inhibition [8]: Active | Ratio IC50 (PANC-1 [9]): 21

COc1cc(/C=C/C(=O)CC(=O)/C=C/c2ccc(O)c(OC)c2)ccc1O [CURCUMIN]
IC50 (PANC-1 [1]): 23.7 µM | IC50 (PC-3 [2]): 19.4 µM | Activity (PC-3 [5]): inactive | IC50 (HT-29 [3]): 18.7 µM | inhibition (PC-3 [7]): inactive | inhibition [8]: inactive

COc1cc(/C=C2\CCC/C(=C\c3cc(OC)c(OC)c(OC)c3)C2=O)cc(OC)c1OC
IC50 (PANC-1 [1]): 9.66 µM | IC50 (PC-3 [2]): 6.17 µM | IC50 (HT-29 [3]): 4.23 µM

COc1ccc(/C=C2\CC/C(=C\c3ccc(OC)c(OC)c3OC)C2=O)c(OC)c1OC
IC50 (PANC-1 [1]): 22.7 µM | IC50 (PC-3 [2]): 18.7 µM | IC50 (HT-29 [3]): 19.8 µM

O=C1/C(=C/c2ccc(Cl)cc2)CC/C1=C\c1ccc(Cl)cc1
IC50 (PANC-1 [1]): 23.2 µM | IC50 (PC-3 [2]): 25 µM | IC50 (HT-29 [3]): 15.9 µM

O=C1/C(=C/c2ccsc2)CCC/C1=C\c1ccsc1
IC50 (PANC-1 [1]): 17.4 µM | IC50 (PC-3 [2]): 14.6 µM | IC50 (HT-29 [3]): 17.3 µM

O=C1/C(=C/c2ccc(F)cc2)CC/C1=C\c1ccc(F)cc1
IC50 (PANC-1 [1]): 19.7 µM | IC50 (PC-3 [2]): 19 µM | IC50 (HT-29 [3]): 14.4 µM

O=C1/C(=C/c2ccc(Br)cc2)CNC/C1=C\c1ccc(Br)cc1
IC50 (PANC-1 [1]): 2.06 µM | IC50 (PC-3 [2]): 1.95 µM | IC50 (HT-29 [3]): 4.13 µM

O=C1/C(=C/c2ccsc2)CSC/C1=C\c1ccsc1
IC50 (PANC-1 [1]): 7.49 µM | IC50 (PC-3 [2]): 4.13 µM | IC50 (HT-29 [3]): 6.75 µM

COc1ccc(/C=C/C(=O)/C=C/c2ccc(OC)c(OC)c2OC)c(OC)c1OC
IC50 (PANC-1 [1]): 9.22 µM | IC50 (PC-3 [2]): 5.93 µM | IC50 (HT-29 [3]): 5.09 µM

O=C1/C(=C/c2ccsc2)CC/C1=C\c1ccsc1
IC50 (PANC-1 [1]): 27.9 µM | IC50 (PC-3 [2]): 23 µM | IC50 (HT-29 [3]): 19.7 µM

COc1ccc(/C=C2\COC/C(=C\c3ccc(OC)cc3)C2=O)cc1
IC50 (PANC-1 [1]): 7.63 µM | IC50 (PC-3 [2]): 6.12 µM | IC50 (HT-29 [3]): 6.05 µM

O=C1/C(=C/c2ccc(O)cc2)COC/C1=C\c1ccc(O)cc1
IC50 (PANC-1 [1]): 11.1 µM | IC50 (PC-3 [2]): 7.28 µM | IC50 (HT-29 [3]): 3.86 µM

COc1cc(/C=C2\CC/C(=C\c3cc(OC)c(OC)c(OC)c3)C2=O)cc(OC)c1OC
IC50 (PANC-1 [1]): 18.8 µM | IC50 (PC-3 [2]): 16.4 µM | IC50 (HT-29 [3]): 12.7 µM
